Data taken from ChEMBL document CHEMBL4513216, “Probing the Open Global Health Chemical Diversity Library for Multistage-Active Starting Points for Next-Generation Antimalarials” (ACS Infect Dis, 2020).

Experiment: Toxicity liver stage against HepG2, at 10uM
Format: cell-based
Design: test concentration 10 uM, cell line HepG2-A16-CD81EGFP
Details: human, HepG2-A16-CD81EGFP cells; read-out: INHIBITION
Outline: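 Uninfected HepG2-A16-CD81EGFP cells, 3 × 10^3 per well, 1536-well, plated on prespotted compound at 10 μM final, parasite-free screening media added to match infected plates; puromycin 10 μM positive, DMSO 0.5% negative; run in parallel with 48 h PbLuc assay at 37 °C, 5% CO2; viability by CellTiter-Glo luminescence, normalized to controls.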

Row | Compound | cytotoxicity at 10 µM
1 | COc1cccc(N2CCN(C(=O)c3noc4c3CCCCC4)CC2)c1 | 9.4%
2 | COc1ccc(O[C@H]2COCCN(Cc3cccc4c3OCO4)C2)cc1 | 0.375%
3 | CN1C(=N)NC(=O)/C1=C/c1ccc(-c2ccc(Br)cc2)o1 | 5.39%
4 | CC(C)CN1CC(O)CN(S(=O)(=O)c2ccccc2)CC1=O (configuration not stated) | 1.74%
5 | Cc1ccsc1C(O)CNS(=O)(=O)Cc1ccc(F)cc1 (configuration not stated) | -4.38%
6 | Cc1ccc(CN2CCCn3c(nc(Cn4ccnc4)cc3=O)C2)o1 | 5.89%
7 | O=C(c1cc(-n2cnnn2)ccc1Cl)N1CCN(c2ccccc2)CC1 | 11.3%
8 | COc1cccc(C2CC(=O)Nc3c2c(=O)n(C)c2ncnn32)c1 (configuration not stated) | -0.549%
9 | COc1cc(C)c2c(c1C)C[C@@H](C(C)C(=O)O)CC2 (some centres not stated) | 4.98%
10 | CNC(=O)c1cccnc1Oc1ccccc1 | 2.84%
11 | N#Cc1cccc(C(=O)N2CCc3ncc(Cn4cccn4)n3CC2)c1 | 5.84%
12 | Cc1ccc2c(c1)CCC21CCN(C(=O)CO)CC1 | -8.13%
13 | Cc1cc(C(=O)NCc2ccco2)nn1C | -2.8%
14 | CCc1noc(C2CCN(C(=O)CCn3nc(C)cc3C)CC2)n1 | -9.52%
15 | CN(C)Cc1cn(-c2ccccc2C(=O)NCCC2CCCN2C)cn1 (configuration not stated) | 4.08%
16 | Cc1cc(-c2cnc(N3CCCC3)nc2C(C)C)on1 | 5.14%
17 | CCOCCN1CCC(c2cncc(C)n2)CC1 | -2.58%
18 | COCCC(=O)N1CCCC([C@@H]2C[C@H](C(F)F)n3ncnc3N2)C1 (some centres not stated) | -1.28%
19 | Nc1nc(N)c2c(n1)OC1(CCCN(Cc3nccs3)CC1)C2 (configuration not stated) | -2.25%
20 | c1ccc(Cc2cncc(C3CCCN3C3CCOCC3)n2)cc1 (configuration not stated) | 1.4%
21 | COc1ccccc1C1CNCCN1C(C)=O (configuration not stated) | 3.6%
22 | COc1cccc(S(=O)(=O)N2C[C@@H](O)[C@H](N(C)C)C2)c1 | 5.76%
23 | Cc1sc2c(C3CCCN(C)C3)nc(C)n2c1C (configuration not stated) | -26.9%

Row | Compound | cytotoxicity at 10 µM
24 | O=C(c1ccc(F)cc1)N1CCOC(c2nc(-c3ncccn3)no2)C1 (configuration not stated) | -12.4%
25 | O=C(N[C@@H]1CN(Cc2ccc(F)cc2)C[C@H]1O)c1cscn1 | -11.7%
26 | O=C(C1CCCC1)N1CC2(CCN(C3COC3)C2)Cc2ccccc21 (configuration not stated) | 10.1%
27 | O=C(Cc1c[nH]c2ncccc12)NCC(O)c1ccsc1 (configuration not stated) | 5.46%
28 | N#Cc1cccc(CNc2ccc(F)cc2OCCO)c1 | -2.03%
29 | NC(=O)c1cnc(NC(=O)CCc2ccco2)c(Cl)c1 | 3.42%
30 | CC(C)c1nnc2n1CCN(Cc1cc(Cl)c3c(c1)OCCO3)C2 | 0.549%
31 | COc1ccccc1CC(=O)N(C)Cc1cc(C)on1 | 4.76%
32 | Cc1cc(C[S+]([O-])Cc2ccccc2F)on1 (configuration not stated) | -8.37%
33 | CN(C)c1ccc(C(=O)Nc2ccn(Cc3ccccn3)n2)cn1 | -0.677%
34 | O=C(CCN1CCc2cncnc2C1)N1CCc2sccc2C1 | 2.37%
35 | O=C(Nc1ccc(F)cc1)C1CCN(Cc2noc(C3CC3)n2)CC1 | 4.05%
36 | CN(CC1CCC1)C(=O)Nc1cccnc1-n1cncn1 | 2.86%
37 | N#Cc1ccc(S(=O)(=O)NCCn2ccnc2)cc1Cl | 22.5%
38 | CNC(=O)C1Cc2ccccc2CN1CCc1cccs1 (configuration not stated) | -0.837%
39 | CNC(=O)C1Cc2ccccc2CN1CCCc1ccccc1 (configuration not stated) | 4.23%
40 | NC(=O)C1CCN(CCc2ccc(NCc3ccoc3)cc2)CC1 | -26.2%
41 | CC(NC1CCN(C(=O)C2CCCCC2)CC1)c1nccs1 (configuration not stated) | -4.22%
42 | CC(C)c1nnc2n1CCN(C(=O)c1ccccc1OCC1CC1)C2 | 10.5%
43 | CCN(CC)Cc1ccc(C(=O)NC2CCc3cc(F)ccc32)o1 (configuration not stated) | -9.03%
44 | Cc1csc(C2CCCCN2C(=O)CCCn2cccn2)n1 (configuration not stated) | -0.89%
45 | CNC(=O)Cc1ccccc1NC(=O)C1CCN(C2CCCCC2)C1 (configuration not stated) | -0.355%
46 | Cc1cccc(S(=O)(=O)NC(=O)c2ccc3c(c2)nnn3C)c1 | -8.97%

Row | Compound | cytotoxicity at 10 µM
47 | Cc1cscc1C(=O)NC1CC(=O)N(C(C)C)C1=O (configuration not stated) | -6.51%
48 | CC(NC(=O)c1cccnc1N(C)C)c1ccccc1Cl (configuration not stated) | -4.97%
49 | OCCCN(CCc1cccc(F)c1)C1CC1 | -8.9%
50 | Cc1nnc(CN(C)Cc2nc3c(s2)CCCC3)o1 | -1.42%
51 | CN(Cc1cccc(O)c1)Cc1cnn(C)c1 | -0.198%
52 | Cc1c(CNC(=O)C2CCCN2C(=O)C2CC2)oc2ccccc12 (configuration not stated) | 5.6%
53 | Cc1ncc(CN(C)CC(O)c2ccc(OC(F)(F)F)cc2)s1 (configuration not stated) | 9.99%
54 | CNC(=O)C(C)CN(C)C(=O)Nc1ccc(F)c(-n2cccc2)c1 (configuration not stated) | -2.07%
55 | CCN(CC)C(=O)Nc1cc2c(cc1SC)OCCO2 | -7.87%
56 | O=C(Nc1cccc(OCc2ccc(F)cc2)c1)C1COCCO1 (configuration not stated) | 1.18%
57 | CN(C)CCN(Cc1ccc(Cl)cc1)C(=O)c1cc[nH]n1 | 5.65%
58 | Cn1ccnc1-c1cccc(NC(=O)NCCCO)c1 | -6.77%
59 | COCC(=O)N1CC[C@@H]2O[C@@H](C)C[C@H]2C1 | -69.6%
60 | CC(C)CC(=O)N1CC(=O)c2sc(NC3CCCCC3)nc2C1 | -7%
61 | COc1cccc(N2CCN(Cc3ccc4[nH]ccc4c3)CC2=O)c1 | 4.59%
62 | CCc1nc(CN(C)C(=O)C2CC(=O)N(c3cccc(O)c3)C2)no1 (configuration not stated) | -10.2%
63 | CCc1ncc2c(n1)CN(C(=O)CNC(=O)C(C)C)C2 | 7.28%
64 | CC(=O)N1CCN(Cc2ccc(F)c(C(F)(F)F)c2)CC(O)C1 (configuration not stated) | -6.87%
65 | CS(=O)(=O)NCCC(=O)N1Cc2cnc(-c3ccccc3)nc2C1 | -4.65%
66 | Cc1noc(C)c1CN(Cc1cccnc1)C1CN2CCC1CC2 (configuration not stated) | 1.91%
67 | Cc1ccc(C(C(=O)N2CCN(C(=O)c3ccc[nH]3)CC2)N(C)C)cc1 (configuration not stated) | -10.7%
68 | CCc1nc(C)c(CNC(=O)CCCN2CCCCC2)s1 | -4.65%
69 | CCCc1nnc(N2C[C@@H](C)[C@@](C)(O)C2)s1 | 1.22%

Row | Compound | cytotoxicity at 10 µM
70 | CC(C)c1nnc(CN2C(=O)OC[C@@H]2C(C)C)o1 | 14.3%
71 | CC(C)CS(=O)(=O)CCNc1ncccn1 | -2.43%
72 | CCOCCc1nc(Cc2ccccc2)n[nH]1 | 7.9%
73 | Cc1nc(CNC(=O)c2cc(COc3cccc(F)c3)[nH]n2)n[nH]1 | -2.52%
74 | CC(Cn1cncn1)Nc1ccc(-c2nccn2C)nn1 (configuration not stated) | -3.73%
75 | CNC(=O)CN(C)c1nc(-c2ccc(C(N)=O)cc2)nc2c1CCNC2 | 3.62%
76 | NC(=O)c1ccnc(N2CCCC(CO)(Cc3ccccc3)C2)c1 (configuration not stated) | 11.6%
77 | Cc1ccc(F)cc1NC(=O)C1CCCN1C(=O)C(C)C (configuration not stated) | -4.93%
78 | CC(=O)N[C@@H]1CN(C(=O)c2csc(C(C)C)n2)C[C@H]1C(C)C | -6.71%
79 | O=C(CCc1cc2n(n1)CCCN(Cc1ccccc1F)C2)NC1CC1 | -12.8%
80 | COc1ccc(NC(=O)CCC2CCCN(Cc3ncon3)C2)c(C)c1 (configuration not stated) | 0.523%
81 | Cn1ccnc1CN1CCOCC(Cc2ccccn2)C1 (configuration not stated) | 7.17%
82 | Cc1cncc(C2CCCN(Cc3cccn3C)C2)n1 (configuration not stated) | 8.25%
83 | CCc1nnc2n1CCN(C(=O)c1cc3cc(C)ccc3[nH]1)C2 | 0.893%
84 | Cn1nnc2cc(C(=O)N3CCC(Nc4cccnn4)CC3)ccc21 | -2.85%
85 | O=C(COC1CCCCC1)NS(=O)(=O)c1ccc2c(c1)OCCCO2 | 3.85%
86 | Cc1cnc2c(S(=O)(=O)NC3CCS(=O)(=O)C3)cccc2c1 (configuration not stated) | -2.28%
87 | CN(CC(=O)N1CCC(N(C)c2ccccc2)CC1)c1cnccn1 | -6.6%
88 | CCc1nnc2n1CCN(Cc1cc(Cl)c3c(c1)OCCO3)C2 | -8.95%
89 | O=C(Nc1ccccn1)N(CCO)Cc1ccccc1Br | -14.4%
90 | CCOc1ncccc1C(=O)N1CCCC1Cn1cc(C)cn1 (configuration not stated) | 0.787%
91 | O=C(c1cnc(-c2cnccn2)s1)N1CCCC(n2cccn2)C1 (configuration not stated) | -9.04%
92 | Cc1ncsc1C(=O)NC1CCN(CC(=O)N(C)c2ccccc2)CC1 | 1.26%

Row | Compound | cytotoxicity at 10 µM
93 | Clc1ccccc1-c1nc(CNC2CCc3ncnn3C2)cs1 (configuration not stated) | -4.28%
94 | Cc1cccn2cc(CC(=O)N3CCCC(n4cncn4)C3)nc12 (configuration not stated) | -7.31%
95 | CC(Nc1cccc(CN2CCOC2=O)c1)C(=O)N1CCNC1=O (configuration not stated) | -1.63%
96 | CNS(=O)(=O)c1ccc(C(=O)NC2CCc3nc(C)cn3C2)o1 (configuration not stated) | -12.3%
97 | CC(NC(=O)N(C)Cc1ccsc1)c1ccc2c(c1)NC(=O)CO2 (configuration not stated) | -7.77%
98 | Cc1cc(C)n(C2CCCN(C(=O)Cc3csc(C)n3)C2)n1 (configuration not stated) | -10.4%
99 | CN(Cc1ncc(C(C)(C)C)o1)C1CCCN(c2cccnn2)C1 (configuration not stated) | -16.1%
100 | Cc1cnc(CN2CCCC(c3cc(C(F)(F)F)[nH]n3)C2)cn1 (configuration not stated) | -0.168%
101 | Cc1nc(-c2ccco2)ccc1C(=O)N1CCCC1Cn1cccn1 (configuration not stated) | 5.61%
102 | Cc1cccc(-c2[nH]ncc2CNCC2CCN(CC(C)O)CC2)c1 (configuration not stated) | -10.1%
103 | O=C(c1ccc2c(c1)OCO2)N1CCCC(n2cccn2)C1 (configuration not stated) | -8.4%
104 | Cc1cccc(-n2cc(C(=O)N3CCCC(n4ccnc4)C3)nn2)c1 (configuration not stated) | 5.39%
105 | O=S(=O)(c1ccc(Cl)cc1)N1CCc2nc(C3CCNCC3)ncc2C1 | -17.3%
106 | O=C(NCC1CCOCC1)[C@H]1C[C@@H]2CCN(Cc3ccncc3)C[C@@H]2O1 | -14.1%
107 | Cc1noc(C)c1CN1CCCC2(C1)CN(Cc1nccn1C)CCO2 (configuration not stated) | 7.69%
108 | Cc1noc(C)c1C(=O)N1CC[C@]2(C[C@@H](OCc3cccnc3)CO2)C1 | -79.7%
109 | O=C(NCc1ccco1)[C@@H]1CCO[C@@H]2CCN(c3ccncn3)C[C@H]21 | 0.118%
110 | O=C1[C@H]2CN(Cc3cccs3)C[C@H]2CN1CCN1CCCC1 | -12.7%
111 | CS(=O)(=O)N1C[C@H]2CC[C@@H](C1)N(Cc1ccsc1)C2 | 44.7%
112 | CCSCCNC(=O)c1ccc(S(=O)(=O)N2C[C@H]3C[C@@H]2CN3)cc1 | -1.98%
